Laboratory results reported in PubChem BioAssay.
Calls of active or inactive are those of the source.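 The calls were made as follows, unless noted: active = viability at or below 10% of carrier control in both of two separate runs; inconclusive = viability at or below 10% in only one of the two runs; inactive = the rest.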

Columns and labels:
[1] = reducers of endogenous Her2 protein level, primary screen, SKBR3 breast tumor cells, AlphaScreen, ATP viability (AID 461;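 active = Her2 level under about 52% in both replicate screens, with viability over 70% of control, limit read from the data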;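 as to Her2 level: lower value means less Her2 protein in the cells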;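 as to viability: percent of carrier control wells set as 100% viability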); conditions: 18-24 h, measured here: SKBR3 viability, ATP luminescence, at 10 µM
[2] = target: Receptor tyrosine-protein kinase erbB-2 (Homo sapiens) (UniProt P04626); assay: as above; conditions: 18-24 h, at 10 µM, stronger effect = lower value
Receptor tyrosine-protein kinase erbB-2 (Homo sapiens), sequence (P04626 whole entry, looked up): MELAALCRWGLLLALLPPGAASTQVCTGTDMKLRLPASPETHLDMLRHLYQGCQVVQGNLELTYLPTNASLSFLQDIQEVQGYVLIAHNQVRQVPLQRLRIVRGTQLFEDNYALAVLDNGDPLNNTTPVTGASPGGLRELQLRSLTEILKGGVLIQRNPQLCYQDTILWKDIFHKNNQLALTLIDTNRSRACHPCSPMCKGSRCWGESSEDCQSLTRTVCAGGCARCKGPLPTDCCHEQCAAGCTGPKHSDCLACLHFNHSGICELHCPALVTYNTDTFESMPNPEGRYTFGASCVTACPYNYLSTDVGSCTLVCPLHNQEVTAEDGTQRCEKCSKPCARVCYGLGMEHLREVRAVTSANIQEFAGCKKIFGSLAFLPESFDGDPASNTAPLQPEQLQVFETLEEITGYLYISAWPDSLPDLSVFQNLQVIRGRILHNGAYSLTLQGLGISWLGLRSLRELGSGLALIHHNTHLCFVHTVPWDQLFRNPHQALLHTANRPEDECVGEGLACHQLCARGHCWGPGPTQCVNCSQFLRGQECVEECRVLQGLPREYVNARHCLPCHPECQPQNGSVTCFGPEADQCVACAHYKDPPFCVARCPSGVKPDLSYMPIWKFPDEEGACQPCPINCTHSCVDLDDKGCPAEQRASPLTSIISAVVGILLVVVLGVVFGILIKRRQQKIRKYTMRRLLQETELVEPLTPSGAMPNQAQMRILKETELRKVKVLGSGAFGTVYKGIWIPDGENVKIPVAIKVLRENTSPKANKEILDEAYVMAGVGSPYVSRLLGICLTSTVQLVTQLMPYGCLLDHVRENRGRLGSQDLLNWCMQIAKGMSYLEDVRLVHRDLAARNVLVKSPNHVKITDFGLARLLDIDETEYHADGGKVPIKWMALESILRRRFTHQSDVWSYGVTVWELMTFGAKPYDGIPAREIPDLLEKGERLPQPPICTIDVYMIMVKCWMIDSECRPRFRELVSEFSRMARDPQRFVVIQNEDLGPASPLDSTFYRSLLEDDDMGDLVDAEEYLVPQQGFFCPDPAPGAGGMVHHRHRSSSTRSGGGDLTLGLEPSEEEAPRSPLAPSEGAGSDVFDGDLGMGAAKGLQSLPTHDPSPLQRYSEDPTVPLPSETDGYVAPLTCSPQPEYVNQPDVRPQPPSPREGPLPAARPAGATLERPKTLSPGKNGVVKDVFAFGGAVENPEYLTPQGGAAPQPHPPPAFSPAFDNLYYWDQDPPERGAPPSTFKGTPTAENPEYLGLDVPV

[3] = SK-BR-3 cell growth inhibitors, pilot screen, 24 h, human (AID 572); conditions: SK-BR-3 viability, CellTiter-Glo luminescence, at 10 µM, stronger effect = lower value;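 also: compound exposure lasted between 18 and 24 h rather than exactly 24 h; 100% = carrier-treated control wells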
[4] = HUVEC growth inhibition – cell-based, human, primary screen (AID 575;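 active = viability at or below 30% in both replicate assays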;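 also: 100% = median of untreated cell wells with 0.1% DMSO on each plate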); conditions: HUVEC proliferation, CellTiter-Glo luminescence, 72 h; at 10 µM; stronger effect = lower value
Summary of the method: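 material = primary HUVEC, no more than 12 passages | input = 1250 cells per well | controls = vehicle and MePR control wells | measured by = CTG luminescence | times = 72 h compound incubation | format = collagen-coated 384-well format | read-out = % viability vs DMSO wells | doses = single 10 µM dose, 0.1% DMSO, from 5x medium stock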

[5] = growth inhibitors of H69AR lung tumor, primary screen, human, duplicate replicates (AID 580;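 active = viability at or under a set limit in both replicates, limit being median viability minus 3 SD, cut at about 48% in these data, passing the limit was not always enough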;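 also: 100% = mean luminescence of untreated wells and 0% = no signal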); conditions: H69AR lung tumor cells viability, ATP luminescence, 72 h; at 10 µM; stronger effect = lower value
[6] = reversal of MRP1-mediated doxorubicin resistance, pilot screen, H69AR cells, doxorubicin co-treatment (AID 601;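 active = viability loss from added drug above about 55%, and viability with drug at most 40%, in both replicates, limit read from the data, passing the limit was not always enough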); conditions: CellTiter-Glo, 72 h, at 10 µM; for differential viability (reversal): stronger effect = higher value
[7] = 384-well plate pilot, post-Golgi transport modulator project, inhibition of yeast transport mutant growth (AID 636; in the data active = inhibition above about 31%); conditions: absorbance 615 nm, about 18 h, stronger effect = higher value
[8] = growth suppression of yeast trafficking mutant, preliminary HTS, modulators of trafficking downstream of Golgi apparatus project, 1536-format plate, OD 615 nm (AID 637; in the data active = inhibition above about 30%); conditions: yeast transport mutant growth, absorbance 615 nm, 18 h; stronger effect = higher value
[9] = H69AR cells + 2 uM doxorubicin, measured here: viability with 2 uM doxorubicin, stronger effect = lower value
[10] = H69AR cells, compound alone cytotoxicity

Structure (SMILES) | viability [1] | Her2 level [2] | viability [3] | viability [4] | viability [5] | differential viability (reversal) ([6]; H69AR cells + 2 uM doxorubicin) | viability [6, 9] | viability [6, 10] | inhibition [7] | inhibition [8]
CCn1c(C(=O)N2CCCC(C(=O)O)C2)cc2sccc21 (stereo not given) | 103% | 98.5% (inactive) | 103% (inactive) | 101% (inactive) | 93.8% (inactive) | 6.41% (inactive) | 87.4% | 93.8% | 0.53% (inactive) | -1.15% (inactive)
O=C(CN1C(=O)CCSc2ccccc21)Nc1ccc2c(c1)OCO2 | 124% | 85.5% (inactive) | 124% (inactive) | 97.6% (inactive) | 103% (inactive) | 0.09% (inactive) | 103% | 103% | -2.5% (inactive) | -4.13% (inactive)
Fc1cccc(-c2cc3nc4c(c(N5CCN(c6cnccn6)CC5)n3n2)CCCC4)c1 | 104% | 78% (inactive) | 104% (inactive) | 86.9% (inactive) | 89.2% (inactive) | 5.59% (inactive) | 83.6% | 89.2% | -5.58% (inactive) | 0.16% (inactive)
CCCC(=O)Nc1ccc(OCC(=O)OC)cc1 | 99.5% | 78.5% (inactive) | 99.5% (inactive) | 89.9% (inactive) | 98.9% (inactive) | 5.34% (inactive) | 93.6% | 98.9% | -3.95% (inactive) | 0.79% (inactive)
CCn1c(CSc2ncccn2)nnc1SCC(=O)N1c2ccccc2CC1C (stereo not given) | 96% | 87.5% (inactive) | 96% (inactive) | 87.5% (inactive) | 96.3% (inactive) | 11.9% (inactive) | 84.3% | 96.3% | -5.73% (inactive) | 5.41% (inactive)
O=C(CSc1nnnn1C1CCCC1)N1CCN(C(=O)c2ccco2)CC1 | 82% | 89.5% (inactive) | 82% (inactive) | 105% (inactive) | 105% (inactive) | 1.94% (inactive) | 103% | 105% | -3.11% (inactive) | 4.59% (inactive)
C=CCN(CC=C)C(=O)CN1C(=O)c2ccccc2C1=O | 125% | 89.5% (inactive) | 125% (inactive) | 97.5% (inactive) | 92.2% (inactive) | 0.065% (inactive) | 92.1% | 92.2% | 0% (inactive) | 1.13% (inactive)
CC(Oc1ccccc1)C(=O)Nc1ccc(S(=O)(=O)NCC2CCCO2)cc1 (stereo not given) | 89.5% | 94.5% (inactive) | 89.5% (inactive) | 101% (inactive) | 98.7% (inactive) | 4.12% (inactive) | 94.6% | 98.7% | -1.73% (inactive) | -5.71% (inactive)
COc1ccc(CCNC(=O)c2cc(C(C)C)on2)cc1OC | 95.5% | 101% (inactive) | 95.5% (inactive) | 96.6% (inactive) | 93.2% (inactive) | 9.6% (inactive) | 83.6% | 93.2% | 0.51% (inactive) | -0.67% (inactive)
CN1CCN(C(=O)c2cnn3c(C(F)F)cc(C4CC4)nc23)CC1 | 95% | 88.5% (inactive) | 95% (inactive) | 103% (inactive) | 94.4% (inactive) | 9.3% (inactive) | 85.1% | 94.4% | -2.63% (inactive) | 3.23% (inactive)
O=C(CCNC(=O)Cn1ccc2ccccc2c1=O)NCCN1CCN(c2ccccc2F)CC1 | 96% | 92% (inactive) | 96% (inactive) | 99.2% (inactive) | 88.1% (inactive) | 9.11% (inactive) | 79% | 88.1% | -4.87% (inactive) | -1.45% (inactive)
O=C(Cc1ccc(Br)cc1)N1CCCCCC1 | 108% | 106% (inactive) | 108% (inactive) | 115% (inactive) | 97.9% (inactive) | 8.29% (inactive) | 89.6% | 97.9% | -4.08% (inactive) | -0.49% (inactive)
COc1ccc(CNS(=O)(=O)c2ccc3oc(C(=O)O)c(C)c3c2)cc1 | 103% | 93% (inactive) | 103% (inactive) | 111% (inactive) | 92.2% (inactive) | 0.665% (inactive) | 91.6% | 92.2% | -3.64% (inactive) | -2.46% (inactive)
COc1ccc(N2CCN(C(=O)CSc3nnc(Cn4nnc5ccccc54)n3C)CC2)cc1 | 99.5% | 111% (inactive) | 99.5% (inactive) | 108% (inactive) | 103% (inactive) | 11.4% (inactive) | 92.1% | 103% | -1.97% (inactive) | -6.61% (inactive)
O=C(COn1nnc2ccc(C(F)(F)F)cc21)Nc1nnc(-c2ccccc2)o1 | 87% | 92.5% (inactive) | 87% (inactive) | 68.2% (inactive) | 97.8% (inactive) | 15.5% (inactive) | 82.3% | 97.8% | -7.76% (inactive) | -3.27% (inactive)
CC1CN(CC(O)COc2ccc(C(C)C)cc2)CC(C)O1 (stereo not given) | 93% | 94.5% (inactive) | 93% (inactive) | 94.9% (inactive) | 76.2% (inactive) | 3.78% (inactive) | 72.4% | 76.2% | 18.6% (inactive) | 6% (inactive)

Structure (SMILES) | viability [1] | Her2 level [2] | viability [3] | viability [4] | viability [5] | differential viability (reversal) ([6]; H69AR cells + 2 uM doxorubicin) | viability [6, 9] | viability [6, 10] | inhibition [7] | inhibition [8]
CCOC(=O)c1ccc(NS(=O)C23CC4CC(CC(C4)C2)C3)cc1 (stereo not given) | 95.5% | 82% (inactive) | 95.5% (inactive) | 74% (inactive) | 87.6% (inactive) | -4.57% (inactive) | 92.2% | 87.6% | -7.57% (inactive) | 3.28% (inactive)
O=C(NCc1ccccc1)N[C@@H](Cc1ccccc1)C(=O)O | 96% | 95% (inactive) | 96% (inactive) | 106% (inactive) | 92.6% (inactive) | 3.32% (inactive) | 89.2% | 92.6% | -2.86% (inactive) | 3.5% (inactive)
O=C(C1CCC(CNS(=O)(=O)c2cccc3cccnc23)CC1)N1CCCC1 (stereo not given) | 98.5% | 104% (inactive) | 98.5% (inactive) | 99.9% (inactive) | 99.9% (inactive) | 3.37% (inactive) | 96.6% | 99.9% | -1.07% (inactive) | -6.72% (inactive)
Cc1ccc(C2CC(c3cccc(Br)c3)Nc3nnnn32)cc1 (stereo not given) | 92.5% | 79.5% (inactive) | 92.5% (inactive) | 56.7% (inactive) | 91.7% (inactive) | 6.65% (inactive) | 85% | 91.7% | -2.11% (inactive) | 0.16% (inactive)
NS(=O)(=O)c1ccc(NC(=O)N[C@@H](Cc2ccccc2)C(=O)O)cc1 | 82.5% | 95.5% (inactive) | 82.5% (inactive) | 95.6% (inactive) | 97.6% (inactive) | 5% (inactive) | 92.6% | 97.6% | -3.73% (inactive) | 4.52% (inactive)
O=C(CN1CCN(C2CCCCC2)CC1)Nc1ccccc1-c1ccccc1 | 90.5% | 61% (inactive) | 90.5% (inactive) | 91.4% (inactive) | 84.7% (inactive) | 7.96% (inactive) | 76.7% | 84.7% | -3.24% (inactive) | 1.9% (inactive)
Cc1cc(NC(=O)CSc2nnc(C3CC3)n2C)no1 | 91% | 80% (inactive) | 91% (inactive) | 92.4% (inactive) | 100% (inactive) | 0.235% (inactive) | 100% | 100% | -0.53% (inactive) | -2.91% (inactive)
CC(=O)NC1(C(F)(F)F)NC(=O)N(CC(C)C)C1=O (stereo not given) | 103% | 109% (inactive) | 103% (inactive) | 91.1% (inactive) | 102% (inactive) | 18.8% (inactive) | 83.6% | 102% | -2.3% (inactive) | -0.66% (inactive)
COc1ccc(OC)c(C(=O)CSc2nc3ncccc3[nH]2)c1 | 94% | 108% (inactive) | 94% (inactive) | 96.6% (inactive) | 88.9% (inactive) | 7.8% (inactive) | 81.1% | 88.9% | -1.17% (inactive) | 12.5% (inactive)
O=c1[nH]c(Nc2ccccc2)cc2ccccc12 | 94.5% | 92% (inactive) | 94.5% (inactive) | 82.2% (inactive) | 101% (inactive) | 3.34% (inactive) | 97.9% | 101% | 2.5% (inactive) | 14.3% (inactive)
CCOc1cccc(Oc2ccc(C(F)(F)F)cn2)c1 | 99% | 93.5% (inactive) | 99% (inactive) | 99.6% (inactive) | 99.9% (inactive) | 6.58% (inactive) | 93.3% | 99.9% | -7.33% (inactive) | 0.81% (inactive)
CCOC(=O)N1CCN(Cc2ccccc2F)CC1 | 102% | 81% (inactive) | 102% (inactive) | 98.1% (inactive) | 85% (inactive) | -2.15% (inactive) | 87.2% | 85% | -7.33% (inactive) | 2.3% (inactive)
CCOC(=O)C(NC(=O)CC)(Nc1ccc(S(=O)(=O)Nc2onc(C)c2C)cc1)C(F)(F)F (stereo not given) | 116% | 97.5% (inactive) | 116% (inactive) | 102% (inactive) | 106% (inactive) | 8.86% (inactive) | 97% | 106% | -3.77% (inactive) | -0.48% (inactive)
O=C(Cn1c(C(=O)NCC2CCCO2)cc2sccc21)c1ccccc1 (stereo not given) | 94.5% | 100% (inactive) | 94.5% (inactive) | 101% (inactive) | 90.3% (inactive) | 7.12% (inactive) | 83.2% | 90.3% | -1.56% (inactive) | -5.56% (inactive)
COc1cccc(OCCSc2nnc3sc4ccccc4n23)c1 | 86% | 98% (inactive) | 86% (inactive) | 106% (inactive) | 85.3% (inactive) | -6.48% (inactive) | 91.8% | 85.3% | 2.73% (inactive) | 0.66% (inactive)
CCOC(=O)c1sc(NC(=O)CSc2nnnn2-c2ccccc2)c(C(=O)OCC)c1C | 80% | 85% (inactive) | 80% (inactive) | 36.6% (inactive) | 65.7% (inactive) | 19.6% (inactive) | 46.1% | 65.7% | 4.68% (inactive) | -6.83% (inactive)
